# Measured values gathered from unrelated publications.
# Each line is one published result; the experiments were not run side by side.
# Target: RAC-alpha serine/threonine-protein kinase (AKT1, Homo sapiens, UniProt P31749)
SMILES,observed,mode,method,tested at,endpoint,result
Cn1cncc1C1=CN(c2ncnc3[nH]cnc23)CCS1,enzyme activity,inhibitor,radiometric,50 nM,inhibition,25.1%
Cc1ccc(Nc2nccc(N(C)c3ccc4c(C)n(C)nc4c3)n2)cc1S(N)(=O)=O,enzyme activity,inhibitor,,10 µM,inhibition,6%
O=C1NC(=O)c2cc(Nc3ccc(F)cc3)c(Nc3ccc(F)cc3)cc21,cell-free assay,,,0.5 µM,remaining signal,94.8%
CC1=C(C#N)[C@@H](c2ccc3[nH]nc(C)c3c2)C(C#N)=C(c2ccc(Cl)cc2)N1,cell-free assay,,competition with immobilised ligand,1 µM,remaining binding,100%
O=C(Nc1cnn(-c2csc(C(=O)NC3COC3)c2)c1)Nc1c(F)cccc1Cl,enzyme activity,inhibitor,,5 µM,remaining activity,105%
Cc1c[nH]c2nccc(Oc3c(F)cc(Nc4cc(Cl)nc(N)n4)cc3F)c12,cell-free assay,,competition with immobilised ligand,0.1 µM,remaining binding,100%
Cc1cnc(NC2CCOCC2)nc1-n1cnc(C(=O)NC(CN)c2cc(F)cc(Cl)c2)c1 (stereo not shown),enzyme activity,inhibitor,radiometric,1 µM,remaining activity,89%
CSc1nc(C)c(-c2ccnc(Nc3ccc(N4CCOCC4)cc3)c2)[nH]1,enzyme activity,inhibitor,,10 µM,inhibition,-2.9%
O=S(=O)(NCCNC/C=C/c1ccc(Br)cc1)c1cccc2cnccc12,cell-free assay,,,0.5 µM,remaining signal,41.6%
CNC(=O)Nc1ccc2c(c1)CC[C@@]21OC(=O)N(CC(=O)N(Cc2ccc(F)cc2)[C@@H](C)C(F)(F)F)C1=O,cell-free assay,,competition with immobilised ligand,1 µM,remaining binding,91%
COc1cc(/C=C/C(=O)CC(=O)/C=C/c2ccc(O)c(OC)c2)ccc1O,enzyme activity,inhibitor,,1 µM,activity vs control,102%
CN1CC(Oc2cnc(C#N)cc2-c2ccn3nc(NC(=O)C4CC4)cc3c2)C1,enzyme activity,inhibitor,,1 µM,inhibition,-4%
COc1cc(Nc2cnc(C#N)c(O[C@H](C)CN(C)C)n2)ncc1-c1cnn(C)c1,enzyme activity,inhibitor,radiometric,10 µM,remaining activity,87%
FC(F)c1nc2ccccc2n1-c1nc(N2CCOCC2)nc(N2CCOCC2)n1,enzyme activity,inhibitor,,10 µM,remaining activity,123%
CCOc1cc(-c2nncn2C)ccc1Nc1ncc2cc(C)nc(NCC(C)(C)C)c2n1,enzyme activity,inhibitor,FRET,1 µM,inhibition,< 15%
CNc1cccc2cc(C(=O)Nc3ccc(C(=O)O)cc3)c(=O)[nH]c12,enzyme activity,inhibitor,,10 µM,inhibition,2.2%
COc1cc2ncnc(Nc3ccc(Oc4ccccc4)cc3C)c2cc1OC,enzyme activity,inhibitor,,1 µM,inhibition,0%
O=C(CSc1nc2nccnc2c(=O)n1CCc1ccccc1)Nc1nccs1,enzyme activity,inhibitor,,10 µM,inhibition,4%
CN(C)C1CCN(CC#Cc2nn(C3CCCC3)c3nc(NCc4ccccc4)ncc23)C1 (stereo not shown),enzyme activity,inhibitor,FRET,0.1 µM,inhibition,4%
O=C(Nc1cnn(-c2csc(C(=O)NC3COC3)c2)c1)Nc1ccccc1Cl,enzyme activity,inhibitor,,5 µM,remaining activity,95.4%
C[C@@H]1CN(c2cc(-c3nn(C)c4ccc(OC5(C)CC5)cc34)ncn2)C[C@H](C)O1,cell-free assay,,competition with immobilised ligand,1 µM,remaining binding,100%
CNC(=O)c1cc(Oc2ccc(NC(=O)Nc3ccc(Cl)c(C(F)(F)F)c3)cc2)ccn1,enzyme activity,inhibitor,,0.3 µM,inhibition,-6%
C[C@@H]1CCN(C(=O)CC#N)C[C@@H]1N(C)c1ncnc2[nH]ccc12,cell-free assay,inhibitor,,0.5 µM,remaining signal,90.3%
CCc1ccccc1C(=O)Nc1n[nH]c2c(C)c(F)c(C3C(C#N)=C(C)N(C)C(C)=C3C#N)cc12,cell-free assay,,competition with immobilised ligand,1 µM,remaining binding,75%
Oc1cccc(-c2nc(N3CCOCC3)c3oc4ncccc4c3n2)c1,enzyme activity,inhibitor,,10 µM,remaining activity,78%
Nc1nc(NC2CCCCC2)sc1C(=O)c1ccccc1,enzyme activity,inhibitor,,10 µM,remaining activity,85%
CC(C)(C)c1nc2c(s1)c1nc(N)ncc1c1ccc(NS(=O)(=O)c3c(F)cccc3F)c(F)c12,enzyme activity,inhibitor,radiometric,1 µM,remaining activity,88%
CCN(CC)CCNC(=O)c1c(C)[nH]c(/C=C2\C(=O)Nc3ccc(F)cc32)c1C,cell-free assay,,,0.5 µM,remaining signal,105%
Cc1nc(C2CCN(C(=O)c3ccc(OC(F)(F)F)cc3N)CC2)c2ncc(N3CCN(C)CC3)cc2n1,cell-free assay,,competition with immobilised ligand,1 µM,remaining binding,100%
C=CC(=O)Nc1cc(Nc2nccc(Nc3cc(Cl)c(F)cc3C(C)(C)O)n2)c(OC)cc1N1CC[C@@H](N(C)C)C1,enzyme activity,inhibitor,,1 µM,inhibition,-5%
N#CCCc1ccc2c(c1)-c1[nH]c3ccc([N+](=O)[O-])cc3c1CC(=O)N2,cell-free assay,,,0.5 µM,remaining signal,111%
CC(C)c1ccc(NC(=O)c2cccs2)c(-c2nc3ccccc3[nH]c2=O)c1,enzyme activity,inhibitor,,1 µM,activity vs control,120%
Cn1cnc(Br)c1C1=CN(c2ncnc3[nH]cnc23)CCS1,enzyme activity,inhibitor,radiometric,2 µM,inhibition,84.3%
Cc1c(NC(=O)c2cc(C(N)=O)nc3cc(F)ccc23)c(C(F)(F)F)nn1Cc1ccc(C#N)cc1,cell-free assay,,competition with immobilised ligand,1 µM,remaining binding,91%
Nc1nc(Nc2ccccc2)sc1C(=O)c1c(F)cccc1F,enzyme activity,inhibitor,,10 µM,remaining activity,84%
Nc1c(C(=O)NCc2ccc(C(=O)NCCCC3CCCCC3)cc2)cnn1-c1ccccc1,cell-free assay,,competition with immobilised ligand,0.1 µM,remaining binding,100%
FC(F)(F)Oc1cccc(-c2cnc3ccc(-c4ccncc4)nn23)c1,enzyme activity,inhibitor,radiometric,1 µM,activity vs control,90%
